Reference: ChEMBL document CHEMBL1155812, “Functionalized pyrrolidine inhibitors of human type II alpha-mannosidases as anti-cancer agents: optimizing the fit to the active site” (Bioorg Med Chem, 2008)
Blank lines part the entries; values can stand above or below the compound they belong to. Calls of active or inactive are those of the source. No cut-off for these calls is given here.

Experiments:
[1] = target: T1, Lysosomal alpha-mannosidase (Homo sapiens, UniProt O00754); experiment: Inhibition of alpha-mannosidase in human LNZ308 cells; assay type: cell-based
T1 sequence (O00754 whole entry): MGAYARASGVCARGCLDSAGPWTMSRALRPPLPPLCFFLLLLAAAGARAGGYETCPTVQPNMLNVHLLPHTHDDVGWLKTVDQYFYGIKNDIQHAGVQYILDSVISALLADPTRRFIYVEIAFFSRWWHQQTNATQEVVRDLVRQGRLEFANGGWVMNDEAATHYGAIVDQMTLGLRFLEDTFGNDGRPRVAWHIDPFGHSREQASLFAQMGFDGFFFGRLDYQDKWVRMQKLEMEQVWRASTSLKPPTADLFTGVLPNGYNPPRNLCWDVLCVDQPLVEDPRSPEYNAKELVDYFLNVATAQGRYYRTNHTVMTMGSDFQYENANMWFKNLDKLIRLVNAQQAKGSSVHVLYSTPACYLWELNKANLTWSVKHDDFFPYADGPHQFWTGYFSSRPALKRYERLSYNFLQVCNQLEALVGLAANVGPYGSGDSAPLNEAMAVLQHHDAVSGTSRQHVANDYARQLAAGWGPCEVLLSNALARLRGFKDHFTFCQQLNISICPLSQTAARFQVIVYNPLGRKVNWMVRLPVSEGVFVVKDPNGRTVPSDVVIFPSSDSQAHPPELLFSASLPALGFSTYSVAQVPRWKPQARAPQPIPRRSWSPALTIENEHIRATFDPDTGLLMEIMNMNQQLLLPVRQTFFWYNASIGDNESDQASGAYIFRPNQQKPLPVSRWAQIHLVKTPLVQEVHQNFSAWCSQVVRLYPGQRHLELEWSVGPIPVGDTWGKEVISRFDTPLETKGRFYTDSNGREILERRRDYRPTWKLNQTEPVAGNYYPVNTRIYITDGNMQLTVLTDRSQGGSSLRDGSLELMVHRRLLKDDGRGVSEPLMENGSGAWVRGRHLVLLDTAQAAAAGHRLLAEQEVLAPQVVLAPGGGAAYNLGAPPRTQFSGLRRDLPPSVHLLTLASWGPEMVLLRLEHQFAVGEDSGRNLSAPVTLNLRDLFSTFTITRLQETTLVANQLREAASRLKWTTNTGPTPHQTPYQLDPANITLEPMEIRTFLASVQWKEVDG
How it was run: (§1)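 Cell layers extracted in pH 5.0 phosphate buffer with 0.1% Triton X-100. Extracts were preincubated with increasing inhibitor concentrations (30 min, 37 °C), then given 4-methylumbelliferyl-α-D-mannopyranoside (150 µM final). Fluorescence increase (ex 360/em 460 nm) followed for 30 min at 37 °C. KM was determined first; IC50 and Ki were derived graphically. Swainsonine served as reference.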

[2] = system: LNZ308; experiment: Decrease in incorporation of [3H]Mann into TCA-precipitable high molecular weight cellular molecule in human LNZ308 cells at 200 uM after 14 hrs; assay type: functional, cell-based
How it was run: (§2)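 Cells given 200 µM inhibitor together with [2,3,4,5-3H]-L-Leu or [2,6-3H]-D-Mann (0.4 µCi/ml final). LNZ308 were seeded 10 h before a 14 h exposure; HCEC were exposed for 6 h. Incorporation measured by 10% TCA precipitation, solubilization in 0.1 N NaOH and beta counting. The Mann/Leu ratio of decrease, treated vs. control, was calculated. Triplicate wells, means ± SD.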

[3] = target: T1, Lysosomal alpha-mannosidase; experiment: Inhibition of alpha-mannosidase in human HCEC; assay type: cell-based; how it was run: as §1
[4] = (§3) Growth inhibition of human LN18 cells after 24 hrs by MTT assay; assay type: functional, cell-based; details: LN-18, 24 h
How it was run: (§4)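 Cells seeded 2 days before in the same medium (glioblastoma lines in DMEM 4.5 g/l glucose, 5% FCS; HCEC with 10% FCS), then exposed to increasing concentrations for 24 h. MTT (5 mg/ml in PBS) was added without medium change for 2 h at 37 °C. Formazan was dissolved in isopropanol-HCl and read at 540 nm. Growth inhibition is the ratio of MTT reduction, treated to untreated. Triplicate wells.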

[5] = system: HCEC; experiment: Decrease in incorporation of [3H]Mann into TCA-precipitable high molecular weight cellular molecule in human HCEC at 200 uM after 6 hrs; assay type: functional, cell-based; how it was run: as §2
[6] = target: T1, Lysosomal alpha-mannosidase; experiment: Inhibition of alpha-mannosidase in human LN18 cells; assay type: cell-based; how it was run: as §1
[7] = (§5) Growth inhibition of human LNZ308 cells after 24 hrs by MTT assay; assay type: functional, cell-based; details: LNZ308, 24 h; how it was run: as §4
[8] = Growth inhibition of human HCEC after 24 hrs by MTT assay; assay type: cell-based; details: for Activity: human, hcec; how it was run: as §4
[9] = Inhibition of drosophila golgi alpha-mannosidase 2
How it was run: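 It was preincubated 30 min at 20 °C with inhibitor added in DMSO, then given p-nitrophenyl α-mannopyranoside, all at 10% final DMSO and 20 °C. Timed aliquots were stopped with equal-volume 0.5 M sodium carbonate and read at A405. Ki was fitted by nonlinear regression on the linear portion of the time course.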

[10] = Inhibition of jack bean alpha-mannosidase; design: species or system Canavalia ensiformis
How it was run: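 Jack bean enzyme (0.01–0.5 U/mL) preincubated 5 min at 20 °C with inhibitor, then reacted 20 min at 37 °C with increasing 4-nitrophenyl-α-D-mannopyranoside at pH 5.5. Stopped with 0.2 M borate pH 9.8; 4-nitrophenolate read at 410 nm. IC50 found graphically, or Ki and inhibition type from Lineweaver–Burk plots.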

[11] = Growth inhibition of melanoma cells; assay type: functional, cell-based; details: Melanoma tumor cell line
[12] = system: LN-18; experiment: as §3; assay type: functional, cell-based; how it was run: as §4
[13] = system: LNZ308; experiment: as §5; assay type: functional, cell-based; how it was run: as §4
[14] = Growth inhibition of human HCEC at 300 uM after 24 hrs by MTT assay; assay type: cell-based; details: HCEC cells, read-out: GI; how it was run: as §4
[15] = Growth inhibition of human LN18 cells at 300 uM after 24 hrs by MTT assay; assay type: functional; details: LN-18, 24 h, read-out: GI; how it was run: as §4
[16] = Growth inhibition of human LNZ308 cells at 300 uM after 24 hrs by MTT assay; assay type: functional; details: LNZ308, 24 h, read-out: GI; how it was run: as §4

Structure (SMILES): O[C@H]1[C@H]2[C@H](O)CCCN2C[C@H]1O [TRIDOLGOSIR]
- IC50 [1]: 0.02 µM
- IC50 [3]: 0.01 µM
- IC50 [9]: 0.04 µM
- Ki [9]: 0.02 µM
- IC50 [10]: 0.04 µM
- Ki [10]: 0.155 µM
- IC50 [6]: 0.05 µM

Structure (SMILES): O=C(OC[C@H](NC[C@H]1NC[C@H](O)[C@@H]1O)c1ccccc1)c1ccc(Br)cc1
- IC50 [11]: 125 µM
- IC50 [1]: 75 µM
- IC50 [3]: 75 µM
- IC50 [6]: 200 µM

Structure (SMILES): O=C1N[C@H](CN[C@@H](CO)c2ccccc2)[C@@H](O)[C@H]1O
- IC50 [1]: 50 µM
- IC50 [3]: 75 µM
- Activity [12]: inactive
- Ki [10]: 4 µM
- IC50 [6]: 350 µM
- Activity [13]: inactive
- Activity [8]: Not Active

Continued by falling IC50 [1], values first:

- IC50 [1]: 150 µM
- IC50 [3]: 75 µM
- IC50 [6]: 750 µM
Structure (SMILES): O=C(OC[C@H](NC[C@H]1NC(=O)[C@H](O)[C@@H]1O)c1ccccc1)c1ccc(Br)cc1
- inhibition at 24 h, 300 µM [14]: 85%
- inhibition of growth at 300 µM [15]: 59%
- inhibition of growth at 300 µM [16]: 51%

- IC50 [1]: 50 µM
- Ki [1]: 41.5 µM
- IC50 [3]: 25 µM
- Ki [3]: 23.3 µM
- IC50 [9]: 80 µM
- Ki [9]: 67 µM
- IC50 [6]: 50 µM
- Ki [6]: 32.5 µM
Structure (SMILES): OC[C@H](NC[C@H]1NC[C@H](O)[C@@H]1O)c1ccccc1

- IC50 [1]: 7.5 µM
- IC50 [3]: 0.75 µM
- IC50 [6]: 75 µM
Structure (SMILES): CN1C(=O)[C@H](O)[C@H](O)[C@H]1CN[C@@H](COC(=O)c1ccc(Br)cc1)c1ccccc1
- Activity [2]: Active
- IC50 [4]: 145 µM
- Activity [5]: Active
- IC50 [7]: 175 µM
- IC50 ([8]; Homo sapiens, HCEC): 100 µM

- IC50 [1]: 0.5 µM
- Ki [1]: 0.55 µM
- IC50 [3]: 0.5 µM
- Ki [3]: 0.67 µM
- Ki [10]: 0.206 µM
- IC50 [6]: 2 µM
- Ki [6]: 3.2 µM
Structure (SMILES): CN1C(=O)[C@H](O)[C@H](O)[C@H]1CN[C@@H](CO)c1ccccc1
- Activity [12]: inactive
- Activity [13]: inactive
- Activity [8]: Not Active
